Calls of active or inactive are those of the source. The rule behind the calls is not given here.
Assays:
Neuronal progenitor cell [1] = assay: Induction of neuronal differentiation in C57BL/6J mouse neuronal progenitor cells assessed as expression of Map2 at 1 uM treated for every second day for 4 days measured after 48 hrs by DAPI-staining based immunofluorescence method; type: functional
Method in brief: (§1)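 Neural stem cells taken from embryonic day 14 cerebrum of C57BL/6J mice, dispersed with trypsin/DNase I at 37 °C, seeded and grown 1 day at 37 °C, 5% CO2. Medium replaced with 10% FCS DMEM (low glucose) containing 1 µM analogue; ethanol at 0.1% as control. After 48 h, cells permeabilized with 0.2% Triton X-100. Staining used anti-Map2 (CF594, red) and anti-Gfap (CF488A, green), each overnight at 4 °C, with DAPI nuclei, then fluorescence microscopy.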

Neuronal progenitor cell [2] = assay: Induction of neuronal differentiation in C57BL/6J mouse neuronal progenitor cells assessed as expression of Gfap at 1 uM treated for every second day for 4 days measured after 48 hrs by DAPI-staining based immunofluorescence method; type: functional; method in brief: as §1
[3] = Induction of neuronal differentiation in C57BL/6J mouse neuronal progenitor cells assessed as fold increase in Map2/beta-actin mRNA level at 1 uM treated for every second day for 4 days by RT-PCR analysis relative to control; type: functional, Neuronal progenitor cell
Method in brief: (§2)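 C57BL/6J E14 mouse cerebral neural stem cells were cultured 24 h after seeding. They were then treated with 1 µM analogue or ethanol control for 4 days, dosed every second day. mRNA was extracted, and Map2, Gfap and β-actin were quantified by real-time PCR. Map2/β-actin or Gfap/β-actin ratios were normalized to the EtOH control (set at 1.0). Values are means of three independent experiments; significance by Dunnett's t-test.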

Neuronal progenitor cell [4] = assay: Induction of neuronal differentiation in C57BL/6J mouse neuronal progenitor cells assessed as increase in relative ratio of Map2/Gfap mRNA level at 1 uM treated for every second day for 4 days by RT-PCR analysis relative to control; type: functional, cell-based
Method in brief: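 E14 C57BL/6J mouse cerebral neural progenitor cells were treated with 1 µM analogue or ethanol every second day for 4 days. Map2 and Gfap mRNA (each relative to β-actin) were measured by real-time PCR. The Map2/Gfap ratio was calculated and normalized to the EtOH control (set at 1.0).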

Neuronal progenitor cell [5] = assay: Induction of neuronal differentiation in C57BL/6J mouse neuronal progenitor cells assessed as increase in Gfap/beta-actin mRNA level at 1 uM treated for every second day for 4 days by RT-PCR analysis relative to control; type: functional, cell-based; method in brief: as §2
Neuronal progenitor cell [6] = assay: Induction of neuronal differentiation in C57BL/6J mouse neuronal progenitor cells assessed as increase in Map2/beta actin mRNA level at 1 uM treated for every second day for 4 days by RT-PCR analysis relative to control; type: functional, cell-based; method in brief: as §2

SMILES	Activity (Neuronal progenitor cell [1])	Activity (Neuronal progenitor cell [2])	fold change (FC) [3]	Activity (Neuronal progenitor cell [4])	Activity (Neuronal progenitor cell [5])	Activity (Neuronal progenitor cell [6])
CC1=C(C/C=C(\C)CC/C=C(\C)CNc2ccc(F)cc2)C(=O)c2ccccc2C1=O	Active	inactive	> 2	Active	–	–
CC(C)=CCC/C(C)=C/CC/C(C)=C/CC/C(C)=C/CC1=C(C)C(=O)c2ccccc2C1=O [MENATETRENONE]	Active	Active	>2	–	Active	–
CC1=C(C/C=C(\C)CC/C=C(\C)CC/C=C(\C)COc2cccc(C)c2)C(=O)c2ccccc2C1=O	Active	inactive	–	Active	–	Active
CC1=C(C/C=C(\C)CC/C=C(\C)CC/C=C(\C)COc2ccccc2)C(=O)c2ccccc2C1=O	–	–	–	–	–	Active
CC1=C(C/C=C(\C)CC/C=C(\C)CNc2ccccc2)C(=O)c2ccccc2C1=O	–	–	–	–	–	Active
